From paper PMC2696058 (Bioorganic & medicinal chemistry, 2009)

How the values were obtained:
[1] = Decomposition of compound solutions followed by TLC; format: physicochemical; conditions: aqueous solution
N^5CAIR synthetase = N^5CAIR synthetase (Escherichia coli, UniProt P09029); experiment: Kinetic analysis, PK/LDH coupled ATPase assay; format: biochemical; conditions: for Inhibition of N^5CAIR synthetase by DMSO (non-aqueous) solutions: compound added as DMSO solution, not aqueous solution; for Mode of inhibition with respect to AIR / Mode of inhibition with respect to ATP: steady-state kinetics; for Mode of inhibition with respect to AIR: varied AIR; for Mode of inhibition with respect to ATP: varied ATP
Chain of N^5CAIR synthetase (P09029 whole entry): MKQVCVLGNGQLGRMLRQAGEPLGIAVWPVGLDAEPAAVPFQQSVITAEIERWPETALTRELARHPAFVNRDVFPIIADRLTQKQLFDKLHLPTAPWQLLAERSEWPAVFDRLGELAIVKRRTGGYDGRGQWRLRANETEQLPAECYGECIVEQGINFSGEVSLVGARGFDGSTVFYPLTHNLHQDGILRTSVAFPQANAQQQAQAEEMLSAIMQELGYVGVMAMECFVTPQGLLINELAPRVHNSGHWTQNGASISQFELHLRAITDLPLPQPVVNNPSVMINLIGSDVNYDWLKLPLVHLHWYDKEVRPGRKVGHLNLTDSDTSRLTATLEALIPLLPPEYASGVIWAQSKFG

[2] = target: T1, human AIR carboxylase:SAICAR synthetase (Homo sapiens, UniProt P22234); experiment: Coupled assay against human bifunctional enzyme; format: biochemical; conditions: 200 μM compound, both activities assayed simultaneously
T1 sequence (P22234 1-425): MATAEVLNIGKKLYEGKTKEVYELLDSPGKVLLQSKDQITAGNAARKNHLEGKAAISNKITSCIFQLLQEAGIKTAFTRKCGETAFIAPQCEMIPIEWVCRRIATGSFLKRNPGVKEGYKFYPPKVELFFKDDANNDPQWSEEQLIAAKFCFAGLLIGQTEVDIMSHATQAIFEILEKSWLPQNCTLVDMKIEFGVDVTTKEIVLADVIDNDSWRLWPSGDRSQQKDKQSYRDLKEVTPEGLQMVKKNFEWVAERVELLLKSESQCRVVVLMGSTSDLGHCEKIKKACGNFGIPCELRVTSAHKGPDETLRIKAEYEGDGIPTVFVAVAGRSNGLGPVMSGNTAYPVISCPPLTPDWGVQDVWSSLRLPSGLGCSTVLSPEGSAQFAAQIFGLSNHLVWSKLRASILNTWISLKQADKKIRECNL
Outline: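 His-tagged human bifunctional AIR carboxylase:SAICAR synthetase, expressed from a pET22b vector and purified on a cobalt affinity column, >95% pure by SDS-PAGE. The carboxylase and synthetase activities were measured together in one coupled assay, following a method previously described for the Gallus gallus bifunctional enzyme.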

Row | SMILES | Time to complete decomposition to ninhydrin [1] | Inhibition of N^5CAIR synthetase by DMSO (non-aqueous) solutions (N^5CAIR synthetase) | Inhibition of either enzymatic activity (AIR carboxylase, SAICAR synthetase) [2] | Mode of inhibition with respect to AIR (N^5CAIR synthetase) | Mode of inhibition with respect to ATP (N^5CAIR synthetase)
1 | Cc1nonc1NC1(O)C(=O)c2ccccc2C1=O [Compound 1] | approximately 30 minutes | neither compound resulted in inhibition |  |  | 
2 | Cc1nc(NC2(O)C(=O)c3ccccc3C2=O)cs1 [Compound 2] | around 45 minutes | neither compound resulted in inhibition |  |  | 
3 | CCN(CC)C(=O)CN1C(=O)C(=O)c2ccccc21 [Compound 7] |  |  | no inhibition | non-competitive | non-competitive
4 | CCOC(=O)c1noc(C)c1-c1csc(CS(=O)(=O)c2ccc(Cl)cc2)n1 [Compound 13] |  |  | no inhibition | competitive | uncompetitive
5 | Cc1cc2nc3c(=O)[nH]c(=O)nc-3n(C[C@H](O)[C@H](O)[C@H](O)CO)c2cc1C [Compound 14, riboflavin] |  |  | no inhibition | noncompetitive | noncompetitive
